From the RNAGym collection of RNA variant scans (doi:10.1038/s41586-018-0170-7) come the findings set out here.

First the molecules themselves.
B1: tRNA (parent)
chain: GUUCCGUUGGCGUAAUGGUAACGCGUCUCCCUCCUAAGGAGAAGACUGCGGGUUCGAGUCCCGUACGGAACG

This data set covers variants of B1. Description: yeast fitness, log relative to wild type (ln ratio); higher = fitter; tRNA-Arg(CCU), competitive growth, 37 C, 1 M NaCl. The method, boiled down:
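Two independent transformations put a combinatorial tRNA-Arg(CCU) variant library on a HIS3 centromeric plasmid into BY4742 lacking the chromosomal gene. Pools were grown in SC-HIS at 30 °C for 4 generations, then in SC-HIS 1M NaCl at 37 °C for ~6.5 generations (~26.5 h), with three outputs taken per input. Fitness compares a genotype's generations with the wild type's as a natural log ratio. Those generations are OD-scaled log2 output/input frequencies, inverse-variance weighted across replicates, from 125 bp paired-end Illumina counts.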
With U2G G6U, the “yeast fitness (ln)” value is -0.0233.
Turning to U2G G6A C27U A43C A69G A70G C71U, the “yeast fitness (ln)” value was -0.176.
The result for U2G G6A C27U C46U C66U A70U reads -0.01.
With U2G G6A C27U C46U C66U A70G, the “yeast fitness (ln)” value was -0.364.
U2G C66U A69G C71U: the “yeast fitness (ln)” value is -0.213.
With U2G G6A A43C C46U C66U A69G A70U C71U, the “yeast fitness (ln)” value was -0.379.
On to U2G G6A C66U C71U, for which the “yeast fitness (ln)” value was -0.134.
For U2G G6A A43C C66U A69G C71U, the “yeast fitness (ln)” value was -0.284.
With U2G G6A C27U C46U C66A C71U the figure was -0.213; with U2G G6A C27U C66U A69G C71U, -0.409.
Take U2G G6A C27U A43C C46U C66A C71U: the “yeast fitness (ln)” value was -0.283.
As for U2G G6A A43C C46U C66A C71U, the “yeast fitness (ln)” value was -0.153.
With U2G G6A C27U C66U A69G A70G C71U, the “yeast fitness (ln)” value is -0.272.
The result for U2G G6A A43C C66A A69G A70G C71U reads -0.154; that for U2G G6A C66A A69G A70G C71U, -0.213.
Consider U2G G6A C27U C46U C66A A69G A70G C71U, for which the “yeast fitness (ln)” value is -0.251.
For the variant U2G G6A C27U A43C C66U A69G A70G, the “yeast fitness (ln)” value is -0.3.
As to U2G G6A C27U A43C C66U A69G A70U, the “yeast fitness (ln)” value is -0.326.
Turning to U2G G6A C27U A43C C46U A69G A70G, the “yeast fitness (ln)” value is -0.183.
As for U2G G6A C27U A43C C46U A69G A70U, the “yeast fitness (ln)” value is -0.159.
With U2G G6U A43C A69G A70U, the “yeast fitness (ln)” value is -0.227.
Turning to U2G G6U A43C A69G A70G, the “yeast fitness (ln)” value is -0.237.
In the case of U2G G6A C46U C66A A70U C71U, the “yeast fitness (ln)” value was -0.106.
For the variant U2G G6A A43C C46U C66A A70U C71U, the “yeast fitness (ln)” value was -0.227.
U2G G6A A43C C46U C66U A69G A70G C71U: the “yeast fitness (ln)” value was -0.229.
The result for U2G G6A C27U C66A A70U reads -0.126; that for U2G G6A C27U C66A A70G, -0.15.
Consider U2G G6A C27U A43C A70G, for which the “yeast fitness (ln)” value is -0.186.
For the variant U2G G6A C27U A43C A70U, the “yeast fitness (ln)” value is -0.119.
The result for U2G G6A A43C C46U C66U A70G C71U reads -0.149; that for U2G G6A C27U C46U C66U A69G C71U, -0.277; that for U2G G6A C27U C46U C71U, -0.128.
On to U2G G6A C27U C46U, for which the “yeast fitness (ln)” value is -0.0462.
With U2G G6A A43C C46U the figure was -0.0442.
Take U2G G6A C27U A43C C46U C66U A69G A70G: the “yeast fitness (ln)” value is -0.23.
Consider U2G G6A C27U A43C C46U C66U A69G A70U, for which the “yeast fitness (ln)” value is -0.292.
With U2G G6A A43C A69G A70U C71U the figure was -0.364; with U2G C46U C66U A70G, -0.11.
On to U2G C46U C66U A70U, for which the “yeast fitness (ln)” value is -0.00424.
With U2G G6A C66U the figure was -0.0956; with U2G G6A C66A, -0.111; with U2G G6A C27U C66U A69G A70U C71U, -0.4.
Consider U2G C46U A69G, for which the “yeast fitness (ln)” value is -0.208.
Turning to U2G G6A C27U A43C C46U C66U A69G, the “yeast fitness (ln)” value was -0.415.
Take U2G G6A A43C C46U C66A A70U: the “yeast fitness (ln)” value was -0.0808.
Consider U2G G6A A43C C46U C66A A70G, for which the “yeast fitness (ln)” value was -0.169.
U2G G6A A43C C46U A69G C71U: the “yeast fitness (ln)” value was -0.206.
Regarding U2G G6A A43C C46U C66U A70U, the “yeast fitness (ln)” value was -0.000672.
For U2G G6A A43C C46U C66U A70G, the “yeast fitness (ln)” value is -0.205.
Turning to U2G G6A A43C C46U C66U C71U, the “yeast fitness (ln)” value is -0.212.
U2G G6A C27U A43C C46U C66U A69G A70U C71U: the “yeast fitness (ln)” value is -0.433.
On to U2G G6A A69G C71U, for which the “yeast fitness (ln)” value is -0.113.
Consider U2G G6A C46U A69G A70U, for which the “yeast fitness (ln)” value is -0.21.
Regarding U2G G6A C46U A69G A70G, the “yeast fitness (ln)” value was -0.115.
Take U2G G6A C27U A43C C66U A69G A70U C71U: the “yeast fitness (ln)” value is -0.434.
Take U2G G6A A43C A70U: the “yeast fitness (ln)” value was -0.14.
With U2G G6A A43C A70G, the “yeast fitness (ln)” value was -0.0939.
Turning to U2G G6A C46U A70G, the “yeast fitness (ln)” value was -0.0796.
As to U2G G6A C46U A70U, the “yeast fitness (ln)” value was determined as 0.00257.
With U2G G6A C27U A43C C46U C66U A70U C71U the figure was -0.598; with U2G G6A C27U A43C C46U, -0.0569.
With U2G G6A C46U C66U A70G the figure was -0.0322; with U2G G6A C46U C66U A70U, -0.000351.
Take U2G G6A A43C C66U A69G A70U C71U: the “yeast fitness (ln)” value is -0.407.
For the variant U2G G6A A43C C66A A70G C71U, the “yeast fitness (ln)” value was -0.198.
The result for U2G C46U C66A A69G A70G C71U reads -0.139.
With U2G C46U C66U A69G A70U the figure was -0.0704; with U2G C46U C66U A69G A70G, -0.174.
Regarding U2G G6U A43C A70G, the “yeast fitness (ln)” value was -0.173.
In the case of U2G G6U A43C A70U, the “yeast fitness (ln)” value is -0.151.
With U2G G6A A43C C46U A70G the figure was -0.148; with U2G G6A A43C C46U A70U, -0.261; with U2G G6A A43C C66U A69G A70U, -0.235.
With U2G G6A A43C C66U A69G A70G the figure was -0.257; with U2G G6A C27U A43C C46U C66U A69G C71U, -0.377.
For the variant U2G G6A C27U A43C C66U A69G C71U, the “yeast fitness (ln)” value was -0.35.
U2G G6A C27U C46U C66U A69G A70U C71U: the “yeast fitness (ln)” value is -0.394.
In the case of U2G C46U A69G A70G C71U, the “yeast fitness (ln)” value was -0.184.
Take U2G G6A A69G A70G C71U: the “yeast fitness (ln)” value is -0.181.
With U2G G6A C27U C66U A69G A70G, the “yeast fitness (ln)” value is -0.243.
The result for U2G G6A C27U C66U A69G A70U reads -0.0719; that for U2G G6A C27U A70G C71U, -0.216; that for U2G G6A C27U A69G A70U C71U, -0.383.
As for U2G G6U A43C C46U A69G A70G C71U, the “yeast fitness (ln)” value is -0.223.
